Reference: ChEMBL document CHEMBL1149635, “New chemical tools for investigating human mitotic kinesin Eg5” (Bioorg Med Chem, 2007)
The source made the active and inactive calls. No cut-off for these calls is given here.

Experiments:
[1] = tested on: HeLa; assay: Induction of monoastral spindles in HeLa cells at 100 uM after 7 hrs; assay type: functional, Homo sapiens
How it was run: (§1)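 Fixed 1% paraformaldehyde-PBS 37 °C 3 min, then methanol −20 °C 5 min; anti-β-tubulin plus FITC secondary, propidium iodide counterstain. Monoastral spindles counted as percentage of mitotic cells; <25% deemed not significant.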

[2] = tested on: HeLa; assay: Induction of monoastral spindles in HeLa cells at 50 uM after 7 hrs; assay type: functional, Homo sapiens; how it was run: as §1
[3] = biological target: T1, Kinesin-like protein KIF11 (Homo sapiens, UniProt P52732); assay: Inhibition of Eg5 ATPase activity expressed in Escherichia coli after 12 hrs; assay type: functional
T1 sequence (P52732 whole entry): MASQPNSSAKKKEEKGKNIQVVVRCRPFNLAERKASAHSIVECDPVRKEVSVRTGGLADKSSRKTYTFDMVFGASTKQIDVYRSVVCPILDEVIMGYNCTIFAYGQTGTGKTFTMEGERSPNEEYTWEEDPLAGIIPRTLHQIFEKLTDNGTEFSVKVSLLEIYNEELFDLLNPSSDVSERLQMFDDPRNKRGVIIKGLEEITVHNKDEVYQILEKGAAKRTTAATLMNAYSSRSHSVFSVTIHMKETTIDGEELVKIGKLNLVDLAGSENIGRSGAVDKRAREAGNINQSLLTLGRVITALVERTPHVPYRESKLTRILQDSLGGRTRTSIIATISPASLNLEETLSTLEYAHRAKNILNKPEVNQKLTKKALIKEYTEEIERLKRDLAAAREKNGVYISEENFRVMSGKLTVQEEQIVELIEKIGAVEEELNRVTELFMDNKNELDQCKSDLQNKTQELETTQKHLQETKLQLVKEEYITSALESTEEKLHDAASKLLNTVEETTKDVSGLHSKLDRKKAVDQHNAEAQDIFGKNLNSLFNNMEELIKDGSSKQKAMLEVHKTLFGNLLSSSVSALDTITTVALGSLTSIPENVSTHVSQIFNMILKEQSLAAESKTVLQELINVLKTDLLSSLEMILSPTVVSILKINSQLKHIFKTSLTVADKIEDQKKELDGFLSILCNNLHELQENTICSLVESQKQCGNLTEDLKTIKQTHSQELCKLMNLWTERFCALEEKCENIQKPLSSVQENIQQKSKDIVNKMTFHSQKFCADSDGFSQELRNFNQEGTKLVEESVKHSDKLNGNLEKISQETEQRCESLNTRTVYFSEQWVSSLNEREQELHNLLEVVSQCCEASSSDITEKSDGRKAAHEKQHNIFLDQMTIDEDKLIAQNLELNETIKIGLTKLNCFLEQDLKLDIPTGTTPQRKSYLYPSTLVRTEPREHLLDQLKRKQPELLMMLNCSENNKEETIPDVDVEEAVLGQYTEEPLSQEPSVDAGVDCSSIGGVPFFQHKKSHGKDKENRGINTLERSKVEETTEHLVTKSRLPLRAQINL

[4] = biological target: T1, Kinesin-like protein KIF11; assay: Inhibition of microtubule-stimulated Eg5 ATPase activity expressed in Escherichia coli after 12 hrs; assay type: functional
[5] = biological target: T2, Kinesin-like protein KIF11 (Homo sapiens) (UniProt P52732); assay: Inhibition of Eg5 ATPase activity expressed in Escherichia coli at 500 uM after 12 hrs; assay type: functional
T2 sequence (whole entry): T1 sequence (P52732 whole entry)
How it was run: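 Basal (no microtubules) steady-state ATPase of Eg5 2–386 at 1.0 µM, pyruvate kinase/lactate dehydrogenase-coupled assay, room temperature, duplicate, 2.5% DMSO; top concentration 500 µM. Acetylated analogues alternatively preincubated (2 mM) 12 h at 37 °C in DMEM + 10% FBS before basal ATPase measurement.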

[6] = biological target: T2, Kinesin-like protein KIF11 (Homo sapiens); assay: Inhibition of microtubule-stimulated Eg5 ATPase activity expressed in Escherichia coli at 500 uM after 12 hrs; assay type: functional
[7] = tested on: HeLa; assay: Induction of monoastral spindles in HeLa cells after 7 hrs; assay type: functional, cell-based; conditions: Homo sapiens; how it was run: as §1
[8] = biological target: T1, Kinesin-like protein KIF11; assay: Inhibition of Eg5 ATPase activity expressed in Escherichia coli after 12 hrs
[9] = tested on: HeLa; assay: Cell cycle arrest in human HeLa cells assessed as 4N DNA content at 25 uM after 24 hrs; assay type: functional
How it was run: (§2)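 HeLa cells exposed 24 h; two-dimensional flow cytometry with MPM-2 antibody (mitosis-specific phosphoepitopes, FITC-conjugated secondary) and propidium iodide for DNA content; 10,000 events per sample, aggregates gated out; 4N population and fraction MPM-2 positive scored.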

[10] = tested on: HeLa; assay: Cell cycle arrest in human HeLa cells assessed as 4N DNA content at 100 uM after 24 hrs; assay type: functional; how it was run: as §2

IC50 [3] | IC50 [4] | Activity [5] | Activity [6] | IC50 [7] | IC50 [8] | SMILES | Activity [1] | Activity [2] | Activity ([2]; Homo sapiens) | Activity [9] | Activity [10]
9.5 µM | 21 µM | – | – | – | – | CC1=C(C(=O)OCCOCCO)C(c2cccc(O)c2)NC(=S)N1 (configuration not stated) | 50.5% | <25% | – | – | –
39 µM | 69.1 µM | – | – | – | – | CC1=C(C(=O)NCCOCCOCCN=[N+]=[N-])C(c2cccc(O)c2)NC(=S)N1 (configuration not stated) | 14.9% | <25% | – | – | –
– | – | inactive | inactive | – | – | CCOC(=O)C1=C(C)NC(=S)NC1c1ccc(OCCOCCOCCO)c(O)c1 (configuration not stated) | 10.3% | <25% | – | – | –
– | – | inactive | inactive | 62.5 µM | 5 µM | CCOC(=O)C1=C(C)NC(=S)N(C(C)=O)C1c1cccc(OC(C)=O)c1 (configuration not stated) | 83.5% | 39.3% | – | – | –
4 µM | 5.5 µM | – | – | – | – | CC1=C(C(=O)OCCOCCS)C(c2cccc(O)c2)NC(=S)N1 (configuration not stated) | 15.2% | <25% | – | – | –
– | – | inactive | inactive | – | – | CCOC(=O)C1=C(C)NC(=S)NC1c1cc(O)ccc1O (configuration not stated) | – | – | Active | – | –
32 µM | 72.2 µM | – | – | – | – | CC1=C(C(=O)O)C(c2cccc(O)c2)NC(=S)N1 (configuration not stated) | 15.5% | <25% | – | – | –
– | – | inactive | inactive | – | – | CCOC(=O)C1=C(C)NC(=S)NC1c1ccc(O)c(O)c1 (configuration not stated) | – | <25% | – | – | –
– | – | inactive | inactive | – | – | CCOC(=O)C1=C(C)NC(SCC)=NC1c1cccc(O)c1 (configuration not stated) | <25% | <25% | – | – | –
– | – | inactive | inactive | – | – | CCOC(=O)C1=C(C)N(CCOCCOCCO)C(=S)NC1c1cccc(O)c1 (configuration not stated) | 13.6% | <25% | – | – | –
4.5 µM | 11.5 µM | – | – | – | – | CC(=O)SCCOCCOC(=O)C1=C(C)NC(=S)NC1c1cccc(O)c1 (configuration not stated) | 32.5% | <25% | – | – | –
– | – | inactive | inactive | 50 µM | 3.9 µM | CCOC(=O)C1=C(C)NC(=S)NC1c1cccc(OC(C)=O)c1 (configuration not stated) | 89.6% | 49.7% | – | – | –
23 µM | 82.3 µM | – | – | – | – | CCNC(=O)C1=C(C)NC(=S)NC1c1cccc(O)c1 (configuration not stated) | 17.8% | <25% | – | – | –
– | – | inactive | inactive | – | – | CCOC(=O)C1=C(C)NC(=S)NC1c1cc(OC(C)=O)ccc1OC(C)=O (configuration not stated) | – | 56.2% | – | – | –
1.5 µM | 3 µM | – | – | 9.2 µM | – | CC1=C(C(=O)c2ccco2)C(c2cccc(O)c2)NC(=S)N1 (configuration not stated) | – | 96.8% | – | 72% | 77%
23 µM | 62.5 µM | – | – | – | – | CC1=C(C(=O)OCCOCCOCCOCCO)C(c2cccc(O)c2)NC(=S)N1 (configuration not stated) | 16.8% | <25% | – | – | –
– | – | inactive | inactive | – | 3.8 µM | CCOC(=O)C1=C(C)NC(=S)N(C(C)=O)C1c1cccc(O)c1 (configuration not stated) | – | 36.9% | – | – | –
– | – | inactive | inactive | – | – | CCOC(=O)C1=C(C)N=C(SCc2ccccc2)NC1c1cccc(O)c1 (configuration not stated) | <25% | <25% | – | – | –
10 µM | 24 µM | – | – | – | – | CC1=C(C(=O)OCCOCCOC(=O)C2=C(C)NC(=S)NC2c2cccc(O)c2)C(c2cccc(O)c2)NC(=S)N1 (configuration not stated) | 11.4% | <25% | – | – | –
6.1 µM | 12.3 µM | – | – | 51.3 µM | 6.1 µM | CCOC(=O)C1=C(C)NC(=S)NC1c1cccc(O)c1 (configuration not stated) [MONASTROL] | 94.4% | 45.5% | – | – | 48%
– | – | inactive | inactive | – | – | CCOC(=O)C1=C(C)NC(=S)NC1c1cc(O)ccc1[N+](=O)[O-] (configuration not stated) | – | <25% | – | – | –
22 µM | 18.3 µM | – | – | – | – | CC1=C(C(=O)NCCOCCOCCN)C(c2cccc(O)c2)NC(=S)N1 (configuration not stated) | 15.8% | <25% | – | – | –
– | – | – | – | – | – | COC(=O)Nc1nc2cc(C(=O)c3cccs3)ccc2[nH]1 [NOCODAZOLE] | – | – | – | 82% | –

SMILES | IC50 [3] | IC50 [4] | Activity [5] | Activity [6] | IC50 [7] | IC50 [8] | Activity [1] | Activity [2] | Activity ([2]; Homo sapiens) | Activity [9] | Activity [10]
CCOC(=O)C1=C(C)NC(=[Se])NC1c1cccc(O)c1 (configuration not stated) | 11.5 µM | 23 µM | – | – | – | – | 33.2% | – | – | – | –
